{"data": "Experimental data of several laboratories", "target": "Receptor tyrosine-protein kinase erbB-2 (ERBB2, Homo sapiens, UniProt P04626)", "note": "Protocols differ between the studies behind these lines."}
{"Compound": "CN(CCCC(F)(F)F)c1nccc(-c2cnn3ncccc23)n1", "effect on": "binding", "concentration": "1 µM", "remaining binding [%]": 99}
{"Compound": "COc1cccc(CNC(=O)c2nc3scc(COCc4ccc(C(=O)O)cc4)c3c(=O)[nH]2)c1", "effect on": "cell-free assay", "method": "competition with immobilised ligand", "concentration": "1 µM", "remaining binding [%]": 97.2}
{"Compound": "C[C@H]1CCN(c2nccc(-c3cnn4ncccc34)n2)C1", "effect on": "binding", "concentration": "1 µM", "remaining binding [%]": 94}
{"Compound": "CCN1CCN(Cc2ccc(C(=O)Nc3ccc(C)c(Oc4ccc5c(c4)CC(=O)N5)c3)cc2C(F)(F)F)CC1", "effect on": "binding", "method": "competition with immobilised ligand", "concentration": "1 µM", "remaining binding [%]": 80}
{"Compound": "O=C(c1ccc(Nc2nccc(-c3cc4ccccc4s3)n2)cc1)N1CCC(N2CCCC2)CC1", "effect on": "binding", "method": "competition with immobilised ligand", "concentration": "1 µM", "remaining binding [%]": 90}
{"Compound": "N#Cc1ccccc1CSc1nnc2c(n1)[nH]c1ccccc12", "effect on": "binding", "method": "competition with immobilised ligand", "concentration": "10 µM", "remaining binding [%]": 94}
{"Compound": "N[C@@H]1CCN(c2nccc(-c3cnn4ncccc34)n2)C1", "effect on": "binding", "concentration": "1 µM", "remaining binding [%]": 100}
{"Compound": "O=C(Nc1c[nH]nc1C(=O)NC1CCNCC1)c1cc(F)cc(F)c1", "effect on": "binding", "method": "competition with immobilised ligand", "concentration": "1 µM", "remaining binding [%]": 69}
{"Compound": "C[C@@H](c1cccc(C#N)c1)n1cc(Cl)cc(C(N)=O)c1=N", "effect on": "cell-free assay", "method": "competition with immobilised ligand", "concentration": "1 µM", "remaining binding [%]": 96}
{"Compound": "CN(C)c1ncc(F)c(-c2cnn3ncccc23)n1", "effect on": "binding", "concentration": "1 µM", "remaining binding [%]": 98}
{"Compound": "O=C(c1ccc(Nc2ncc(Cl)c(-c3ccc(Cl)s3)n2)cc1)N1CCC(N2CCCC2)CC1", "effect on": "binding", "method": "competition with immobilised ligand", "concentration": "1 µM", "remaining binding [%]": 82}
{"Compound": "CS(=O)(=O)NCC[C@H](NC(=O)c1cncc2c1cnn2-c1ccc(F)cc1)c1ccnc(S(C)(=O)=O)c1", "effect on": "cell-free assay", "method": "competition with immobilised ligand", "concentration": "1 µM", "remaining binding [%]": 100}
{"Compound": "CC(C)(C)c1ccc(-c2nc(CBr)nn2-c2cccc(O)c2)cc1", "effect on": "cell-free assay", "method": "competition with immobilised ligand", "concentration": "10 µM", "remaining binding [%]": 84}
{"Compound": "CN(c1nccc(-c2cnn3ncccc23)n1)C1CC1", "effect on": "binding", "concentration": "1 µM", "remaining binding [%]": 85}
{"Compound": "CNCc1ccccc1-c1csc([C@H](C)Nc2nc(C)nc3cc(OC)c(OC)cc23)c1", "effect on": "cell-free assay", "method": "competition with immobilised ligand", "concentration": "1 µM", "remaining binding [%]": 100}
{"Compound": "C[C@@H]1CN(c2ccc3ncc(-c4ccc5[nH]nc(C6CC6)c5c4)n3n2)C[C@H](C)O1", "effect on": "binding", "method": "competition with immobilised ligand", "concentration": "50 nM", "remaining binding [%]": 87}
{"Compound": "C[C@@H](c1ccc(-n2cnc3c(N)ncnc32)cc1)N1CCc2nn(C)c(Cc3ccccc3)c2C1=O", "effect on": "binding", "method": "competition with immobilised ligand", "concentration": "0.1 µM", "remaining binding [%]": 81}
{"Compound": "O=C(Nc1cccnn1)N1CC(C/C=C/c2cncc(Oc3ccc(C(F)(F)F)cn3)n2)C1", "effect on": "cell-free assay", "method": "competition with immobilised ligand", "concentration": "1 µM", "remaining binding [%]": 83}
{"Compound": "COc1cnc(Nc2cccc(S(N)(=O)=O)c2)nc1N1CCN(c2ccccc2)CC1", "effect on": "binding", "method": "competition with immobilised ligand", "concentration": "1 µM", "remaining binding [%]": 100}
{"Compound": "CS(=O)(=O)N1CCCC(NC(=O)[C@H](CCC2CCCCC2)NC(=O)c2ccc(CNC(=O)c3cnc4ccccn34)cc2)C1 (some centres unmarked)", "effect on": "cell-free assay", "method": "competition with immobilised ligand", "concentration": "0.1 µM", "remaining binding [%]": 100}
{"Compound": "O=C(NCCCN1CCOCC1)c1ccc(Nc2nccc(-c3cc4ccccc4s3)n2)cc1", "effect on": "binding", "method": "competition with immobilised ligand", "concentration": "1 µM", "remaining binding [%]": 93}
{"Compound": "COc1cc(-c2cn(C3CCc4c(F)cccc4N(CC(F)(F)F)C3=O)nn2)ccc1-n1cnc(C)c1 (centres unmarked)", "effect on": "cell-free assay", "method": "competition with immobilised ligand", "concentration": "1 µM", "remaining binding [%]": 100}
{"Compound": "Nc1ncc2c(n1)-c1c([nH]c3ccc(C#CC4CC4)cc13)CCCC2", "effect on": "binding", "method": "competition with immobilised ligand", "concentration": "1 µM", "remaining binding [%]": 91}
